Series [1] in a line: Solubility measurement in distilled water. Conditions: 37 °C, thermodynamic from solid. The format is physicochemical. The procedure, abridged:
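Excess solid test compound in distilled water was shaken 24 h at 37 °C (100 rpm), then centrifuged at 10,000 rpm for 10 min. Supernatant absorbance was read at 217 nm and solubility calculated from a standard curve.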

For another series, the system named is A549 cells. As to the kind of experiment: Cell proliferation activity assay. As to conditions: Homo sapiens, A549, read-out: IC50 on A549 cells. The class given is cell-based. The method in brief: (§1)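 Cells were kept in DMEM with 10% FBS and 1% penicillin–streptomycin at 37 °C and 5% CO2, and passaged with 0.25% trypsin-EDTA at 80–90% confluency. They were seeded at 5 × 10^3 cells/well, grown 24 h, then given test compound at 5, 10, 20, 40, 60, 80 or 100 μM final, with 1% DMSO as control. Read-out was MTT absorbance at 490 nm, as viability versus control. IC50 was fitted from viability data; 3–5 replicates per sample; mean ± SD of three independent experiments.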

Another series relates to MCF-7 cells. The series is described as follows: Cell proliferation activity assay. As to conditions: Homo sapiens, MCF7, read-out: IC50 on MCF-7 cells. The class given is cell-based. The method in brief:
as §1

Series [2] relates to HeLa cells. The series is described as follows: Cell proliferation activity assay. The format is cell-based. As to conditions: Homo sapiens, read-out: IC50 on HeLa cells. The method in brief:
as §1

Series [3] concerns HeLa cells. As to the kind of experiment: Annexin V/PI apoptosis assay by flow cytometry. The class given is cell-based. Conditions: 20 μM, 24 h, control group 6.2%. In general terms: Flow cytometry measures light scatter and fluorescence of single cells or particles in a stream.

These results are taken from paper PMC10193561 (ACS Omega, 2023).

pIC50: −log10 of the molar value. In brackets after ≈: the same amount, converted by molar mass.

As usually defined, the solubility is the dissolved amount per volume that the medium holds. A lower solubility goes with a poorly soluble substance. For orientation: pIC50 means the IC50 on a negative log10 scale, so that one unit is a factor of ten.

On to `CC(C)=CCC[C@](C)(O)[C@H]1CC[C@]2(C)[C@@H]1[C@H](O)C[C@@H]1[C@@]3(C)CC[C@H](O[C@@H]4O[C@H](CO)[C@@H](O)[C@H](O)[C@H]4O)C(C)(C)[C@@H]3CC[C@]12C` [Rh2, Ginsenoside Rh2], for which, in series [1], the concentration in solution (solubility at 24 h) was 74 µg/mL (≈ 119 µM). For the same molecule, the negative logarithm of the IC50 (pIC50) in the series on A549 cells is 4.07; in the series with MCF-7 cells, 4.13; in the series with HeLa cells [2], 4.17. In the series on HeLa cells [3], the “percentage of early and late apoptosis” value was found to be 5.3%.
